Assay [1] concerns the target Melanocortin receptor 3 (Mus musculus) (UniProt P33033). The assay can be described thus: Partial agonist activity towards mouse Melanocortin-3 receptor. In kind it is functional. The method in brief: (§1)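 HEK-293 cells stably expressing mouse melanocortin receptors (G418-selected) were transiently transfected with a CRE/β-galactosidase reporter. 48 h after transfection, cells were stimulated for 6 h with peptide (10^-4 to 10^-12 M) or forskolin (10^-4 M) in DMEM with 0.1 mg/mL BSA and 0.1 mM IBMX. Lysates were incubated with ONPG at 37° and read at OD405. Signals were normalized to relative protein (OD595) and to forskolin response. EC50 came from nonlinear least-squares fits of duplicate experiments in quadruplet or more.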

Assay [2] addresses Melanocortin receptor 4 (Mus musculus) (UniProt P56450). The assay can be described thus: Partial agonist concentration for mouse Melanocortin-4 receptor. It is filed as functional.
Assay [3] concerns the target Melanocortin receptor 3 (Mus musculus) (UniProt P33033). The assay can be described thus: Antagonist activity for mouse Melanocortin-3 receptor. In kind it is functional.
Assay [4] has the same target. The assay can be described thus: Agonist activity for mouse Melanocortin-3 receptor. It is filed as functional. The procedure, abridged: as §1
For assay [5] the target is unchanged. The assay can be described thus: Relative percent of stimulatory activity for mouse Melanocortin-3 receptor at 100 uM. The method in brief:
as §1

Assay [6] addresses Melanocortin receptor 4 (Mus musculus) (UniProt P56450).
For assay [7] the target is unchanged. The assay can be described thus: Partial agonist activity towards mouse Melanocortin-4 receptor. It is filed as functional. The procedure, abridged:
as §1

Where a SMILES comes first, the peptide text is derived from it. Bridges are numbered along the chain shown (N, C = ends).

Sequence of Melanocortin receptor 4 (Mus musculus) (P56450 whole entry): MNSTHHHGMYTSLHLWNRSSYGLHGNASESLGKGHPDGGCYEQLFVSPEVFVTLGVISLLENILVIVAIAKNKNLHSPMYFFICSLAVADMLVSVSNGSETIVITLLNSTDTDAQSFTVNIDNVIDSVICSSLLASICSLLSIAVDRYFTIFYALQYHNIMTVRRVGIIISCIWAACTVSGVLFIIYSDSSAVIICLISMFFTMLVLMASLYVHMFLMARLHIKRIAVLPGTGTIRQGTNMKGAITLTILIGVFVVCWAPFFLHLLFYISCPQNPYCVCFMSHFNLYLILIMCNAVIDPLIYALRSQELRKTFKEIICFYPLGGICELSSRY
Sequence of Melanocortin receptor 3 (Mus musculus) (P33033 whole entry): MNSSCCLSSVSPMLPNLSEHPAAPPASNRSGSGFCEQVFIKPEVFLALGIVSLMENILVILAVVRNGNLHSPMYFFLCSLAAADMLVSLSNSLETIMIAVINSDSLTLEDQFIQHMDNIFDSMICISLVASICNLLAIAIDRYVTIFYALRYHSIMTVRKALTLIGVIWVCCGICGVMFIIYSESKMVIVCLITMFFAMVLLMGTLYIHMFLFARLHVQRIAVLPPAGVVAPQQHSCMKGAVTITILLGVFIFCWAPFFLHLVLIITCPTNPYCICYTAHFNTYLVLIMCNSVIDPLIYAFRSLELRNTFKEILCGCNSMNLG

In assay [1], `C[C@@H]1NC(=O)[C@H](CC(N)=O)NC(=O)[C@H](Cc2c[nH]c3ccccc23)NC(=O)[C@H](CCCN=C(N)N)NC(=O)[C@@H](Cc2ccccc2)NC(=O)[C@H](Cc2ccccc2)NC(=O)[C@@H](NC(=O)[C@@H](N)Cc2ccc(O)cc2)CC(=O)N([C@@H](Cc2ccc(O)cc2)C(N)=O)[C@@](C)(C(=O)O)NC(=O)[C@H](Cc2ccccc2)NC1=O` gave a pA2 of 7.2. On to `C[C@@H]1NC(=O)[C@H](CC(N)=O)NC(=O)[C@H](Cc2c[nH]c3ccccc23)NC(=O)[C@H](CCCN=C(N)N)NC(=O)[C@@H](Cc2ccc3ccccc3c2)NC(=O)[C@H](Cc2c[nH]cn2)NC(=O)[C@@H](NC(=O)[C@@H](N)Cc2ccc(O)cc2)CC(=O)N([C@@H](Cc2ccc(O)cc2)C(N)=O)[C@@](C)(C(=O)O)NC(=O)[C@H](Cc2ccccc2)NC1=O`, for which the pA2 in assay [2] worked out at 9.1; in assay [3], 8.2. In assay [4], `C[C@@H]1NC(=O)[C@H](CC(N)=O)NC(=O)[C@H](Cc2c[nH]c3ccccc23)NC(=O)[C@H](CCCN=C(N)N)NC(=O)[C@@H](Cc2ccccc2)NC(=O)C2(CCc3ccccc3C2)NC(=O)[C@@H](NC(=O)[C@@H](N)Cc2ccc(O)cc2)CC(=O)N([C@@H](Cc2ccc(O)cc2)C(N)=O)[C@@](C)(C(=O)O)NC(=O)[C@H](Cc2ccccc2)NC1=O` (mixture of isomers) came in with a pA2 of 6.4. In assay [5], this compound registered an SA of 40%. `C[C@@H]1NC(=O)[C@H](CC(N)=O)NC(=O)[C@H](Cc2ccccc2)NC(=O)[C@H](Cc2ccccc2)NC(=O)[C@H](CCCN=C(N)N)NC(=O)[C@@H](NC(=O)[C@@H](N)Cc2ccc(O)cc2)CSSC[C@@H](C(=O)N[C@@H](Cc2ccc(O)cc2)C(N)=O)NC(=O)[C@H](Cc2ccccc2)NC1=O` (H-YCRFFNAFCY-NH2; disulfide 2-9) came in with a pA2 in assay [6] of 6.8. On to `C[C@@H]1NC(=O)[C@H](CC(N)=O)NC(=O)[C@H](Cc2c[nH]c3ccccc23)NC(=O)[C@H](CCCN=C(N)N)NC(=O)[C@@H](Cc2ccccc2)NC(=O)[C@@H]2CCCN2C(=O)[C@@H](NC(=O)[C@@H](N)Cc2ccc(O)cc2)CC(=O)N([C@@H](Cc2ccc(O)cc2)C(N)=O)[C@@](C)(C(=O)O)NC(=O)[C@H](Cc2ccccc2)NC1=O`, for which the pA2 in assay [1] is 7.2. For the compound `C[C@@H]1NC(=O)[C@H](CC(N)=O)NC(=O)[C@H](Cc2c[nH]c3ccccc23)NC(=O)[C@H](CCCN=C(N)N)NC(=O)[C@@H](Cc2ccc(I)cc2)NC(=O)[C@H](Cc2c[nH]cn2)NC(=O)[C@@H](NC(=O)[C@@H](N)Cc2ccc(O)cc2)CC(=O)N([C@@H](Cc2ccc(O)cc2)C(N)=O)[C@@](C)(C(=O)O)NC(=O)C(Cc2ccccc2)NC1=O` (stereo in doubt), the pA2 in assay [7] is 9.4; in assay [3] it was 8.8.

Source of the values: ChEMBL document CHEMBL1143614, “Structure-activity relationships of the unique and potent agouti-related protein (AGRP)-melanocortin chimeric Tyr-c[beta-Asp-His-DPhe-Arg-Trp-Asn-Ala-Phe-Dpr]-Tyr-NH2 peptide template” (J Med Chem, 2005).
